Test results reported in ChEMBL document CHEMBL4433213, “Investigation on 2',3'-O-Substituted ATP Derivatives and Analogs as Novel P2X3 Receptor Antagonists” (ACS Med Chem Lett, 2019).
Activity calls are given as the source filed them. The calls are words filed in the database; no cut-off is given here.

How the values were obtained:
P2X purinoceptor 7 = target: T1, P2X purinoceptor 7 (Homo sapiens, UniProt Q99572); assay: Antagonist activity at human P2X7R transfected in human 1321N1 cells assessed as inhibition of Bz-ATP-induced calcium influx; assay type: cell-based
T1 sequence (Q99572 whole entry): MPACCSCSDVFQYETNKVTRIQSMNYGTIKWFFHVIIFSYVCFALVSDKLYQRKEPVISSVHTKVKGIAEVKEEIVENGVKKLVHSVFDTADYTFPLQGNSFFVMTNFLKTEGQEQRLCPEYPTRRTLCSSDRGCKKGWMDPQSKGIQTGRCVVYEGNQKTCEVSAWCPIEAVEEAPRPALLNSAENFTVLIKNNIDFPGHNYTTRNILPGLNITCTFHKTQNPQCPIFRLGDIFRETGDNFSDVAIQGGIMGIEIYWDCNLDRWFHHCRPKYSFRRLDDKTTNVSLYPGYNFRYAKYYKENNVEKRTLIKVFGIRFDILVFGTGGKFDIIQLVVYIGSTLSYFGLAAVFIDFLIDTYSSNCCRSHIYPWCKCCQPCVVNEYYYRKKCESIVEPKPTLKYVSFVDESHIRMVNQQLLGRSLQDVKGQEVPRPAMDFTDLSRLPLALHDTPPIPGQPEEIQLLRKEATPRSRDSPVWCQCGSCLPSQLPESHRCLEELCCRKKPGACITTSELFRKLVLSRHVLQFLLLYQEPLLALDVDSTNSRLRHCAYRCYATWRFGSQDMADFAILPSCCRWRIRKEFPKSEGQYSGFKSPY

[1] = target: T2, P2X purinoceptor 1 (Homo sapiens) (UniProt P51575); assay: Antagonist activity at human P2X1R transfected in human 1321N1 cells assessed as inhibition of ATP-induced calcium influx relative to control; assay type: cell-based; conditions: concentration not given here
T2 sequence (whole entry): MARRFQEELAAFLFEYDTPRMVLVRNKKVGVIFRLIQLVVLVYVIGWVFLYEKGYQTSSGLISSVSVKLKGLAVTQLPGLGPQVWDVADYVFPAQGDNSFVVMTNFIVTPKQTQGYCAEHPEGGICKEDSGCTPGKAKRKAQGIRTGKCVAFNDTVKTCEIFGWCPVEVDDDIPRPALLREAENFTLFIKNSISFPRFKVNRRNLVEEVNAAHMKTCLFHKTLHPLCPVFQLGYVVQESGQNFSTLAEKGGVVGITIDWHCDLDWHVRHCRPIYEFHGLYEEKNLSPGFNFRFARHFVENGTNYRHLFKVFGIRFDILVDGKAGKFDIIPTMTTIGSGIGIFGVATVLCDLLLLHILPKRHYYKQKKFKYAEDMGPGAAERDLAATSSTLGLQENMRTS
In short: (§1)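 1321N1 astrocytoma cells stably expressing human P2X1, P2X2, P2X3 or P2X4 receptor. Calcium influx was induced by ATP at the EC80 for each subtype. Results are given as IC50 (μM) or % inhibition at the indicated concentration.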

Mus musculus = species on record: Mus musculus; assay: Antagonist activity at GABAA receptor in mouse TG sensory neurons assesed as inhibition of GABAA receptor agonist GABA-evoked currents at 1 uM pre-applied before GABA addition
In short: (§2)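 In mouse trigeminal sensory neurons, test compound was preapplied at 1 μM, then 10 μM GABA (GABAA) or 10 μM 5-HT (5-HT3) was applied. Current amplitudes were normalized to the control current evoked by the same agonist alone. N = 5 cells.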

[2] = target: T3, 5-hydroxytryptamine receptor 3A (Mus musculus) (UniProt P23979); assay: Antagonist activity at 5-HT3 receptor in mouse TG sensory neurons assessed as inhibition of 5-HT3 receptor agonist 5-HT-evoked currents at 1 uM pre-applied before 5-HT addition; in short: as §2
T3 sequence (whole entry): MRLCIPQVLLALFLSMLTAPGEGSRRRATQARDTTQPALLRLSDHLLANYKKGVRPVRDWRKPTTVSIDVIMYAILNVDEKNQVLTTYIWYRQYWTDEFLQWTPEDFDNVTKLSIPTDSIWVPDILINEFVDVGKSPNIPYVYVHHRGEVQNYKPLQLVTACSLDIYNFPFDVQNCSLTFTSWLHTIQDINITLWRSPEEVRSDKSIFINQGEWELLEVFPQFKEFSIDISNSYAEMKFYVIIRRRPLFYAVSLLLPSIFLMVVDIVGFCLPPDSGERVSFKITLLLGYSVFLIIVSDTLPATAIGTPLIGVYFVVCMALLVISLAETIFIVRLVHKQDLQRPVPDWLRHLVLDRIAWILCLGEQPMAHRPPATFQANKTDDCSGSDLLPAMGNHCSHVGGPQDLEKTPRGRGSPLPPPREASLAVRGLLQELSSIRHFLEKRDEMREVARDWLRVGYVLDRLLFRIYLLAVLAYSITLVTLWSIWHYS

P2X purinoceptor 1 = target: T4, P2X purinoceptor 1 (Homo sapiens, UniProt P51575); assay: Antagonist activity at human P2X1R transfected in human 1321N1 cells assessed as inhibition of ATP-induced calcium influx; assay type: cell-based; in short: as §1
T4 sequence (P51575 whole entry): T2 sequence (whole entry)

[3] = target: T5, P2X purinoceptor 3 (Homo sapiens) (UniProt P56373); assay: Antagonist activity at human P2X3R transfected in human 1321N1 cells assessed as inhibition of ATP-induced calcium influx relative to control; assay type: cell-based; conditions: concentration not given here; in short: as §1
T5 sequence (whole entry): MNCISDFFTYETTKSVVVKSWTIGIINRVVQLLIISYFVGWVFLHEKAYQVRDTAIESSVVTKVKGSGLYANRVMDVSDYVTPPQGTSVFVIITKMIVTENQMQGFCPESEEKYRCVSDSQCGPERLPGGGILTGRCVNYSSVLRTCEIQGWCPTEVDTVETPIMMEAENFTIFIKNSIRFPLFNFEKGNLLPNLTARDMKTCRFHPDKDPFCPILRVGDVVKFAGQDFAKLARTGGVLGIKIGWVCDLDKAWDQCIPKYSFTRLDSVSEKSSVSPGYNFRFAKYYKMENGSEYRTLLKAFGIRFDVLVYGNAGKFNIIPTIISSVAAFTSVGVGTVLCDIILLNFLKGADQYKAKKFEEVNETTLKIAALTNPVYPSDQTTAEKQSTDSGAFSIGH

[4] = target: T6, P2X purinoceptor 4 (Homo sapiens) (UniProt Q99571); assay: Antagonist activity at human P2X4R transfected in human 1321N1 cells assessed as inhibition of ATP-induced calcium influx relative to control; assay type: cell-based; conditions: concentration not given here; in short: as §1
T6 sequence (whole entry): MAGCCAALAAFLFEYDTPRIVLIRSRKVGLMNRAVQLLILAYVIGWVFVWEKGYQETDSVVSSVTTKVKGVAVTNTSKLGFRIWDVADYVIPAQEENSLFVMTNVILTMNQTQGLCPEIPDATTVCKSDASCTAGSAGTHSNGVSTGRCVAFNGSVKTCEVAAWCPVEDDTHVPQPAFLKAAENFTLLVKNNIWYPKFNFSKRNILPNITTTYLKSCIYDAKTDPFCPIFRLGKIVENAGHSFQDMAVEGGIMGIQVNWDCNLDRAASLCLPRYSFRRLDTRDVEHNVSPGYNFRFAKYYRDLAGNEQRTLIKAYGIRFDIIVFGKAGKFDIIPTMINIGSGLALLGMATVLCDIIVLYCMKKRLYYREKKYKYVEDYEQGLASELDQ

Homo sapiens = species on record: Homo sapiens; assay: Selectivity ratio of IC50 for human P2X4R transfected in human […] 1321N1 cells to IC50 for human transfected in human 1321N1 cells; assay type: cell-based

IC50 (P2X purinoceptor 7) [µM] | inhibition [1] [%] | inhibition (Mus musculus) | inhibition [2] | IC50 (P2X purinoceptor 1) [µM] | inhibition [3] [%] | inhibition [4] [%] | SMILES | Ratio IC50 (Homo sapiens)
> 100 | -1 | inactive | inactive | > 100 | – | – | Nc1ncnc2c1ncn2[C@@H]1O[C@H](COP(=O)(O)CP(=O)(O)OP(=O)(O)O)[C@H]2OC3(CCCCC3)O[C@H]21 | –
> 100 | 1 | – | – | > 100 | 8 | 12 | Nc1ncnc2c1ncn2[C@@H]1O[C@H](COP(=O)(O)OP(=O)(O)OP(=O)(O)O)[C@H]2OCO[C@H]21 | –
> 100 | – | inactive | inactive | 41.1 | – | – | CC1(C)O[C@@H]2[C@H](O1)[C@@H](COP(=O)(O)OP(=O)(O)OP(=O)(O)O)O[C@H]2n1cnc2c(N)ncnc21 | 12
